# Laboratory results as given in ChEMBL document CHEMBL4190210, “Derivatives of the Lignan 7'-Hydroxymatairesinol with Antioxidant Properties and Enhanced Lipophilicity” (J Nat Prod, 2017).
# Assay: Lipophilicity, log Kw of the compound by reversed-phase UHPLC analysis
# Type: physicochemical
# Conditions: water/acetonitrile
# Method in brief: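 Binary elution with water and acetonitrile, each containing 0.1% formic acid. Detection by UV at 254 nm and by negative/positive ESIMS selected ion monitoring.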
row,Structure (SMILES),logKw
1,CCCCCCCC(=O)O[C@H](c1ccc(O)c(OC)c1)[C@H]1COC(=O)[C@@H]1Cc1ccc(O)c(OC)c1,3.06
2,COc1cc(C[C@H]2C(=O)OC[C@@H]2[C@H](O)c2ccc(O)c(OC)c2)ccc1O [HYDROXYMATAIRESINOL],1.49

# Second part, the molecule after the results:
row,logKw,Structure (SMILES)
1,5.43,CCCCCCCCCCCCCCCCCC(=O)O[C@H](c1ccc(O)c(OC)c1)[C@H]1COC(=O)[C@@H]1Cc1ccc(O)c(OC)c1
2,5.5,CCCCCCCCCCCCCCCCCC(=O)O[C@@H](c1ccc(O)c(OC)c1)[C@H]1COC(=O)[C@@H]1Cc1ccc(O)c(OC)c1
3,3.12,CCCCCCCC(=O)O[C@@H](c1ccc(O)c(OC)c1)[C@H]1COC(=O)[C@@H]1Cc1ccc(O)c(OC)c1
4,3.68,CCCCCCCCCCCC(=O)O[C@@H](c1ccc(O)c(OC)c1)[C@H]1COC(=O)[C@@H]1Cc1ccc(O)c(OC)c1
5,3.63,CCCCCCCCCCCC(=O)O[C@H](c1ccc(O)c(OC)c1)[C@H]1COC(=O)[C@@H]1Cc1ccc(O)c(OC)c1

# Assay: Lipophilicity, log P of the compound
# Type: physicochemical
# Conditions: octanol/water
row,Structure (SMILES),logP
1,CCCCCCCCOC(=O)c1cc(O)c(O)c(O)c1 [OCTYL_GALLATE],4.1

# Assay: Antioxidant activity assessed as DPPH radical scavenging activity at test compound/DPPH volume ratio 1:1 after 1 hr by UV-spectrophotometric method
# Type: functional
# Conditions: not given
# Method in brief: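 DPPH 200 µM in methanol. Antioxidant stocks were 1 mM in methanol, diluted to 2–200 µM. The reaction was started by adding 1 mL DPPH solution to 1 mL antioxidant solution (1:1). Samples were incubated 1 h, an interval chosen from a time-course study.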
row,Structure (SMILES),IC50 [µM]
1,Cc1c(C)c2c(c(C)c1O)CC[C@@](C)(CCC[C@H](C)CCC[C@H](C)CCCC(C)C)O2 (racemic) [ALPHA-TOCOPHEROL],23.5
2,O=C1O[C@H]([C@@H](O)CO)C(O)=C1O [ASCORBIC ACID],20.3
3,Cc1cc(C(C)(C)C)c(O)c(C(C)(C)C)c1 [BUTYLATED HYDROXYTOLUENE],34
4,COc1cc(C[C@H]2C(=O)OC[C@@H]2[C@H](O)c2ccc(O)c(OC)c2)ccc1O [HYDROXYMATAIRESINOL],20

# Now from value to molecule:
row,IC50 [µM],Structure (SMILES)
1,24.5,CCCCCCCCCCCC(=O)OC(c1ccc(O)c(OC)c1)[C@H]1COC(=O)[C@@H]1Cc1ccc(O)c(OC)c1 (stereo partly specified)
2,25.2,CCCCCCCCCCCCCCCCCC(=O)OC(c1ccc(O)c(OC)c1)[C@H]1COC(=O)[C@@H]1Cc1ccc(O)c(OC)c1 (stereo partly specified)
3,24.1,CCCCCCCC(=O)OC(c1ccc(O)c(OC)c1)[C@H]1COC(=O)[C@@H]1Cc1ccc(O)c(OC)c1 (stereo partly specified)

# Assay: Antioxidant activity assessed as DPPH radical scavenging activity at test compound/DPPH volume ratio 3:1 incubated under dark condition for 30 mins by spectrophotometric method
# Type: functional
# Conditions: not given
row,Structure (SMILES),IC50 [µM]
1,O=C1O[C@H]([C@@H](O)CO)C(O)=C1O [ASCORBIC ACID],12.6
